Experimental data taken from ChEMBL document CHEMBL3272093, “Antibacterial halogenoacetyl derivatives of amino acids and simple peptides” (1977).
Converted amounts (≈) assume the structure as drawn. The source made the active and inactive calls. The calls are words filed in the database; no cut-off is given here.

Key:
Staphylococcus aureus = assay: Antibacterial activity against Staphylococcus aureus assessed as inhibition of growth after 18 hrs by broth culture method; assay type: functional
How it was run: (§1)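 Broth dilution in 0.5 mL Sensitivity Test Broth, inoculated with 0.2 mL of a 10^-4 dilution of an 18-h broth culture. MIC read after 18-h incubation as the lowest concentration preventing growth.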

Escherichia coli = assay: Antibacterial activity against Escherichia coli assessed as inhibition of growth after 18 hrs by broth culture method; assay type: functional; how it was run: as §1
[1] = molecular target: D-alanyl-D-alanine carboxypeptidase (Streptomyces sp. R61) (UniProt P15555); assay: Inhibition of Streptomyces R61 DD-carboxypeptidase using Ac2-L-Lys-D-Ala-D-Ala as substrate at 10 to 100 ug/ml
D-alanyl-D-alanine carboxypeptidase (Streptomyces sp. R61), sequence (P15555 whole entry): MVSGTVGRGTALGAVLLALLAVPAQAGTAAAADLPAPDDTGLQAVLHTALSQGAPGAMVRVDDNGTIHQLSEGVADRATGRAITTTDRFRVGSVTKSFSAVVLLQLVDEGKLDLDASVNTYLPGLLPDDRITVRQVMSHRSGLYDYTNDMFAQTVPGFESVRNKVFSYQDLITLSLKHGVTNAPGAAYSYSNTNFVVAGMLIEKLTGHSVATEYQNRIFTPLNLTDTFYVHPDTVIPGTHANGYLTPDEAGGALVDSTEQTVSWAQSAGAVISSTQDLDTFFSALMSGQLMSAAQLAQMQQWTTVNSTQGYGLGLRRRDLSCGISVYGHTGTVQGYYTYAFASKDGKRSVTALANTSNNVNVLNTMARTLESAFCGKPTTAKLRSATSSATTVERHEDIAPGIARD
How it was run: (§2)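 Enzymes tested for release of D-alanine, measured with D-amino acid oxidase. Compounds assayed at 10 and 100 μg/mL. Substrates: Ac2-L-Lys-D-Ala-D-Ala for the Streptomyces R61 enzyme; UDP-N-acetylmuramyl-L-alanyl-meso-diaminopimeloyl-D-alanyl-D-alanine for the B. stearothermophilus and S. typhimurium enzymes.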

[2] = molecular target: T1, D-alanyl-D-alanine carboxypeptidase DacA (Geobacillus stearothermophilus) (UniProt Q05523); assay: Inhibition of Bacillus stearothermophilus DD-carboxypeptidase using UDP-N-acetylmuramyl-L-alanyl-meso-diaminopimeloyl-D-alanyl-D-alanine as substrate at 10 to 100 ug/ml; how it was run: as §2
T1 sequence (whole entry): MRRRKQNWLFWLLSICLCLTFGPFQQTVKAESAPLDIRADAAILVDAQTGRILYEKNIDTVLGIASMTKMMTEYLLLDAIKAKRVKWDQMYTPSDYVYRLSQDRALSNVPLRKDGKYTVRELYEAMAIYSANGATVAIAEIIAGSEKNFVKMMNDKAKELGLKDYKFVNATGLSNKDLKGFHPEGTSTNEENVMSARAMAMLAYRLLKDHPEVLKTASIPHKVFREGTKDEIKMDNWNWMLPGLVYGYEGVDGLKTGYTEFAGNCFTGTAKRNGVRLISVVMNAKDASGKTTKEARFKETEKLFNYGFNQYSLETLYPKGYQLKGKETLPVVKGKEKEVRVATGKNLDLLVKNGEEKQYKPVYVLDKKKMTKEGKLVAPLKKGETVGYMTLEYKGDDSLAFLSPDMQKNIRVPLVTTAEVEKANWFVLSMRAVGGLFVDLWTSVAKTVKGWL

[3] = tested on: Salmonella enterica subsp. enterica serovar Typhimurium; assay: Inhibition of Salmonella typhimurium DD-carboxypeptidase using UDP-N-acetylmuramyl-L-alanyl-meso-diaminopimeloyl-D-alanyl-D-alanine as substrate at 10 to 100 ug/ml; how it was run: as §2

Row | Compound | MIC (Staphylococcus aureus) [µg/mL] | MIC (Escherichia coli) [µg/mL] | inhibition [1] | inhibition [2] | inhibition [3]
1 | O=C(CI)NCCCCC(=O)OCc1ccccc1 | < 0.4 | 62 (≈ 165 µM) | inactive | inactive | inactive
2 | C[C@@H](NC(=O)[C@@H](C)NC(=O)[C@@H](N)CCCCNC(=O)CI)C(=O)O.O=C(O)C(F)(F)F | 500 | > 500 | inactive | inactive | inactive
3 | C[C@@H](NC(=O)[C@H](CCCCNC(=O)OC(C)(C)C)NC(=O)CBr)C(=O)N[C@H](C)C(=O)OC(C)(C)C | 500 (≈ 884 µM) | 500 (≈ 884 µM) | inactive | inactive | inactive
4 | C[C@@H](NC(=O)[C@H](CCCCNC(=O)CI)NC(=O)OC(C)(C)C)C(=O)N[C@H](C)C(=O)OC(C)(C)C | 125 (≈ 204 µM) | > 500 | inactive | inactive | inactive
5 | O=C(CI)NCCCC(=O)OCc1ccccc1 | 7.5 (≈ 20.8 µM) | 250 (≈ 692 µM) | inactive | inactive | inactive
6 | C[C@@H](NC(=O)[C@@H](C)NC(=O)CI)C(=O)O | 500 (≈ 1520 µM) | > 500 | inactive | inactive | inactive
7 | O=C(CI)NCC(=O)OCc1ccccc1 | 7.5 (≈ 22.5 µM) | 125 (≈ 375 µM) | inactive | inactive | inactive
8 | CC(=O)NCCCC[C@H](NC(=O)CI)C(=O)N[C@H](C)C(=O)N[C@H](C)C(=O)O | > 500 | > 500 | inactive | inactive | inactive
9 | C[C@@H](NC(=O)[C@H](CCCCN1C(=O)c2ccccc2C1=O)NC(=O)CI)C(=O)N[C@H](CCC(=O)OC(C)(C)C)C(=O)OC(C)(C)C | 62 (≈ 81.9 µM) | > 500 | inactive | inactive | inactive
10 | C[C@@H](NC(=O)CI)C(=O)N[C@H](CCC(=O)O)C(=O)O | 500 (≈ 1290 µM) | > 500 | inactive | inactive | inactive
11 | C[C@@H](NC(=O)[C@@H](C)NC(=O)[C@H](CCCCN1C(=O)CCC1=O)NC(=O)CI)C(=O)O | 500 (≈ 929 µM) | > 500 | inactive | inactive | inactive
12 | C[C@@H](NC(=O)[C@H](CCCCN)NC(=O)CBr)C(=O)O.O=C(O)C(F)(F)F | > 500 | > 500 | inactive | inactive | inactive
13 | C[C@@H](NC(=O)[C@@H](C)NC(=O)CBr)C(=O)O | 500 (≈ 1780 µM) | > 500 | inactive | inactive | inactive
14 | O=C(O)CCCCNC(=O)CI | 125 (≈ 438 µM) | 500 (≈ 1750 µM) | inactive | inactive | inactive
15 | C[C@@H](NC(=O)[C@H](CCCCN)NC(=O)CI)C(=O)N[C@H](C)C(=O)OC(C)(C)C.Cc1ccc(S(=O)(=O)O)cc1 | 250 | > 500 | inactive | inactive | inactive

Second part, the compound after the results:

Row | MIC (Staphylococcus aureus) [µg/mL] | MIC (Escherichia coli) [µg/mL] | inhibition [1] | inhibition [2] | inhibition [3] | Compound
16 | 15 (≈ 27.7 µM) | > 500 | inactive | inactive | inactive | C[C@@H](NC(=O)[C@H](CCCCNC(=O)OC(C)(C)C)NC(=O)CI)C(=O)OC(C)(C)C
17 | 0.9 (≈ 2.31 µM) | 62 (≈ 159 µM) | inactive | inactive | inactive | O=C(CI)NCC(=O)NCC(=O)OCc1ccccc1
18 | > 500 | > 500 | inactive | inactive | inactive | C[C@@H](NC(=O)[C@H](CCCCN)NC(=O)CI)C(=O)O.O=C(O)C(F)(F)F
19 | 500 (≈ 853 µM) | > 500 | inactive | inactive | inactive | C[C@@H](NC(=O)[C@@H](C)NC(=O)[C@H](CCCCN1C(=O)c2ccccc2C1=O)NC(=O)CI)C(=O)O
20 | 31 (≈ 62.2 µM) | > 500 | inactive | inactive | inactive | C[C@@H](NC(=O)CI)C(=O)N[C@H](CCC(=O)OC(C)(C)C)C(=O)OC(C)(C)C
21 | 250 (≈ 388 µM) | > 500 | inactive | inactive | inactive | C[C@@H](NC(=O)[C@H](CCCCN1C(=O)c2ccccc2C1=O)NC(=O)CI)C(=O)N[C@H](CCC(=O)O)C(=O)O
22 | 31 (≈ 99 µM) | > 500 | inactive | inactive | inactive | C[C@@H](NC(=O)CI)C(=O)OC(C)(C)C
23 | 62 (≈ 125 µM) | > 500 | inactive | inactive | inactive | C[C@@H](NC(=O)[C@H](CCCCNC(=O)OC(C)(C)C)NC(=O)CBr)C(=O)OC(C)(C)C
24 | 250 (≈ 408 µM) | 500 (≈ 816 µM) | inactive | inactive | inactive | C[C@@H](NC(=O)[C@H](CCCCNC(=O)OC(C)(C)C)NC(=O)CI)C(=O)N[C@H](C)C(=O)OC(C)(C)C
25 | > 500 | > 500 | inactive | inactive | inactive | C[C@@H](NC(=O)[C@H](CCCCN1C(=O)CCC1=O)NC(=O)CI)C(=O)N[C@H](C)C(=O)OC(C)(C)C
26 | 3.7 (≈ 12.4 µM) | 7.5 (≈ 25.1 µM) | inactive | inactive | inactive | COC(=O)CCCCNC(=O)CI
27 | > 500 | > 500 | inactive | inactive | inactive | C[C@@H](NC(=O)[C@@H](C)NC(=O)[C@H](CCCCN)NC(=O)CI)C(=O)O.O=C(O)C(F)(F)F
28 | > 500 | > 500 | inactive | inactive | inactive | C[C@@H](NC(=O)[C@@H](C)NC(=O)[C@H](CCCCN)NC(=O)CBr)C(=O)O.O=C(O)C(F)(F)F
29 | > 500 | > 500 | inactive | inactive | inactive | O=C(O)CCCCNC(=O)[C@H](CCCCN1C(=O)c2ccccc2C1=O)NC(=O)CI
30 | 31 (≈ 80.7 µM) | > 500 | inactive | inactive | inactive | C[C@@H](NC(=O)CI)C(=O)N[C@H](C)C(=O)OC(C)(C)C
31 | 7.5 (≈ 22 µM) | 500 (≈ 1470 µM) | inactive | inactive | inactive | CC(C)(C)OC(=O)CCCCNC(=O)CI
32 | 3.7 (≈ 9.51 µM) | 62 (≈ 159 µM) | inactive | inactive | inactive | O=C(CI)NCCCCCC(=O)OCc1ccccc1
33 | 62 (≈ 184 µM) | > 500 | inactive | inactive | inactive | C[C@@H](NC(=O)CBr)C(=O)N[C@H](C)C(=O)OC(C)(C)C
34 | > 500 | > 500 | inactive | inactive | inactive | CC(C)(C)OC(=O)CCCCNC(=O)[C@H](CCCCN1C(=O)c2ccccc2C1=O)NC(=O)CI.O
35 | 62 (≈ 96.5 µM) | > 500 | inactive | inactive | inactive | C[C@@H](NC(=O)[C@H](CCCCN1C(=O)c2ccccc2C1=O)NC(=O)CI)C(=O)N[C@H](C)C(=O)OC(C)(C)C
36 | 7.5 (≈ 17.9 µM) | > 500 | inactive | inactive | inactive | C[C@@H](NC(=O)CI)C(=O)N[C@H](C)C(=O)OCc1ccccc1
37 | 7.5 (≈ 21.6 µM) | 500 (≈ 1440 µM) | inactive | inactive | inactive | O=C(CI)NCCC(=O)OCc1ccccc1
